# According to ChEMBL document CHEMBL4673184, “Synthesis and biological evaluation of S-lipidated lipopeptides of a connexin 43 channel inhibitory peptide” (RSC Med Chem, 2020):
# Active and inactive are the calls of the source. The rule behind the calls is not given here. Where a SMILES comes first, the peptide text is derived from it. [ ]: non-standard residue; d: D form. The star is where a group is joined. Ethyl(2-stearoyloxy) = CCCCCCCCCCCCCCCCCC(=O)OCC*; Ethyl(2-palmitoyloxy) = CCCCCCCCCCCCCCCC(=O)OCC*; CH2CH2OBz(4-tBu) = CC(C)(C)c1ccc(C(=O)OCC*)cc1; Ethyl(2-decanoyloxy) = CCCCCCCCCC(=O)OCC*; Ethyl(2-butanoyloxy) = CCCC(=O)OCC*; Ethyl(2-OPiv) = CC(C)(C)C(=O)OCC*; Mpa = O=C(O)CCS
# Tested on: not listed separately
# Assay: Stability in rat plasma assessed as half life at 150 ug/l measured up to 60 mins by HPLC analysis
# Assay type: ADME, cell-free
# Outline: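 Peptide from a 20 mg/L water stock incubated in 25% rat serum (v/v) in PBS pH 7.4 at a final 150 μg/L, 37 °C. Samples taken at 0-60 min and quenched with MeCN plus 15% TCA, held overnight at 4 °C, then centrifuged. Remaining peptide measured by C18 RP-HPLC peak area at 210 nm relative to t=0. Run in triplicate.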
row,SMILES,half-life at 150 ug/l [min]
1,CC(C)C[C@H](NC(=O)[C@H](Cc1ccccc1)NC(=O)[C@H](CS)NC(=O)[C@H](CC(=O)O)NC(=O)[C@@H](N)C(C)C)C(=O)N[C@@H](CO)C(=O)N[C@@H](CCCNC(=N)N)C(=O)N1CCC[C@H]1C(=O)N[C@H](C(=O)N[C@@H](CCC(=O)O)C(=O)N[C@@H](CCCCN)C(=O)N[C@H](C(=O)O)[C@@H](C)O)[C@@H](C)O (H-VDCFLSRPTEKT-OH),5

# Target: Gap junction alpha-1 protein (Homo sapiens) (UniProt P17302)
# Assay: Inhibition of Cx43 in hypoxic-acidic ion-shifted ringers solution-induced human cerebral microvascular endothelial cell model of ischaemic injury assessed as ATP release at 10 uM measured after 2 hrs by luciferin-luciferase based luminescence assay relative to control
# Set-up: scale not given: the % may be the effect or the level left
# Outline: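 hCMVEC (passages 8-17) seeded at 2 x 10^6/well on collagen-I (1 µg/cm²) and grown 48 h to a confluent monolayer. Washed in NR, then exposed 2 h in HAIR (pH 6.6, N₂-bubbled, low Ca²⁺, K-gluconate/NMDG) containing peptide at 10 µM. Supernatant diluted 1:10 in firefly luciferase mix and read at 560 nm against an ATP standard (0-50 nM). Expressed as % of HAIR-only, mean of n=3.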
# Gap junction alpha-1 protein (Homo sapiens), sequence (P17302 whole entry): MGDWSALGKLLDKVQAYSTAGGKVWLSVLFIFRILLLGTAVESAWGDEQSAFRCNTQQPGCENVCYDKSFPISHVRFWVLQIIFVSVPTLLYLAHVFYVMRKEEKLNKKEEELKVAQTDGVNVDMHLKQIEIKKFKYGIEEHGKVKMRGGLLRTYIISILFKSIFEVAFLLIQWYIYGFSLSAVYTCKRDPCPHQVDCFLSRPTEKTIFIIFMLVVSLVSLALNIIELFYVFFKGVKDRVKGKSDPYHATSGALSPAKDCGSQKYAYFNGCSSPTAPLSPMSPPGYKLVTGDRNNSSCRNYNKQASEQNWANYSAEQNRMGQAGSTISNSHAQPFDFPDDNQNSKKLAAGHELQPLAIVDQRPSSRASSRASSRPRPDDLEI
row,SMILES,Activity
1,CC(C)C[C@H](NC(=O)[C@H](Cc1ccccc1)NC(=O)[C@H](CS)NC(=O)[C@H](CC(=O)O)NC(=O)[C@@H](N)C(C)C)C(=O)N[C@@H](CO)C(=O)N[C@@H](CCCNC(=N)N)C(=O)N1CCC[C@H]1C(=O)N[C@H](C(=O)N[C@@H](CCC(=O)O)C(=O)N[C@@H](CCCCN)C(=O)N[C@@H](CSCCOC(=O)c1ccc(C(C)(C)C)cc1)C(=O)O)[C@@H](C)O (H-VDCFLSRPTEKC(CH2CH2OBz(4-tBu))-OH),inactive
2,CC(C)C[C@H](NC(=O)[C@H](Cc1ccccc1)NC(=O)[C@H](CS)NC(=O)[C@H](CC(=O)O)NC(=O)[C@@H](N)C(C)C)C(=O)N[C@@H](CO)C(=O)N[C@@H](CCCNC(=N)N)C(=O)N1CCC[C@H]1C(=O)N[C@H](C(=O)N[C@@H](CCC(=O)O)C(=O)N[C@@H](CCCCN)C(=O)N[C@@H](CSCCOC(=O)C(C)(C)C)C(=O)O)[C@@H](C)O (H-VDCFLSRPTEKC(Ethyl(2-OPiv))-OH),inactive
3,CCCC(=O)OCCSC[C@H](NC(=O)[C@H](CCCCN)NC(=O)[C@H](CCC(=O)O)NC(=O)[C@@H](NC(=O)[C@@H]1CCCN1C(=O)[C@H](CCCNC(=N)N)NC(=O)[C@H](CO)NC(=O)[C@H](CC(C)C)NC(=O)[C@H](Cc1ccccc1)NC(=O)[C@H](CS)NC(=O)[C@H](CC(=O)O)NC(=O)[C@@H](N)C(C)C)[C@@H](C)O)C(=O)O (H-VDCFLSRPTEKC(Ethyl(2-butanoyloxy))-OH),inactive
4,CCCCCCCCCC(=O)OCCSC[C@H](NC(=O)[C@H](CCCCN)NC(=O)[C@H](CCC(=O)O)NC(=O)[C@@H](NC(=O)[C@@H]1CCCN1C(=O)[C@H](CCCNC(=N)N)NC(=O)[C@H](CO)NC(=O)[C@H](CC(C)C)NC(=O)[C@H](Cc1ccccc1)NC(=O)[C@H](CS)NC(=O)[C@H](CC(=O)O)NC(=O)[C@@H](N)C(C)C)[C@@H](C)O)C(=O)O (H-VDCFLSRPTEKC(Ethyl(2-decanoyloxy))-OH),inactive
5,CCCCCCCCCCCCCCCC(=O)OCCSC[C@H](NC(=O)[C@H](CCCCN)NC(=O)[C@H](CCC(=O)O)NC(=O)[C@@H](NC(=O)[C@@H]1CCCN1C(=O)[C@H](CCCNC(=N)N)NC(=O)[C@H](CO)NC(=O)[C@H](CC(C)C)NC(=O)[C@H](Cc1ccccc1)NC(=O)[C@H](CS)NC(=O)[C@H](CC(=O)O)NC(=O)[C@@H](N)C(C)C)[C@@H](C)O)C(=O)O (H-VDCFLSRPTEKC(Ethyl(2-palmitoyloxy))-OH),131%
6,CCCCCCCCCCCCCCCCCC(=O)OCCSC[C@H](NC(=O)[C@H](CCCCN)NC(=O)[C@H](CCC(=O)O)NC(=O)[C@@H](NC(=O)[C@@H]1CCCN1C(=O)[C@H](CCCNC(=N)N)NC(=O)[C@H](CO)NC(=O)[C@H](CC(C)C)NC(=O)[C@H](Cc1ccccc1)NC(=O)[C@H](CS)NC(=O)[C@H](CC(=O)O)NC(=O)[C@@H](N)C(C)C)[C@@H](C)O)C(=O)O (H-VDCFLSRPTEKC(Ethyl(2-stearoyloxy))-OH),129%
7,CC(C)C[C@H](NC(=O)[C@H](Cc1ccccc1)NC(=O)[C@H](CS)NC(=O)[C@H](CC(=O)O)NC(=O)[C@@H](N)C(C)C)C(=O)N[C@@H](CO)C(=O)N[C@@H](CCCNC(=N)N)C(=O)N1CCC[C@H]1C(=O)N[C@H](C(=O)N[C@@H](CCC(=O)O)C(=O)N[C@@H](CCCCN)C(=O)N[C@H](C(=O)O)[C@@H](C)O)[C@@H](C)O (H-VDCFLSRPTEKT-OH),53.8%
8,CC(C)C[C@H](NC(=O)[C@H](Cc1ccccc1)NC(=O)[C@H](CS)NC(=O)[C@H](CC(=O)O)NC(=O)[C@@H](NC(=O)CCSCCOC(=O)c1ccc(C(C)(C)C)cc1)C(C)C)C(=O)N[C@@H](CO)C(=O)N[C@@H](CCCNC(=N)N)C(=O)N1CCC[C@H]1C(=O)N[C@H](C(=O)N[C@@H](CCC(=O)O)C(=O)N[C@@H](CCCCN)C(=O)N[C@H](C(=O)O)[C@@H](C)O)[C@@H](C)O ([Mpa](CH2CH2OBz(4-tBu))VDCFLSRPTEKT-OH),inactive
9,CC(C)C[C@H](NC(=O)[C@H](Cc1ccccc1)NC(=O)[C@H](CS)NC(=O)[C@H](CC(=O)O)NC(=O)[C@@H](NC(=O)CCSCCOC(=O)C(C)(C)C)C(C)C)C(=O)N[C@@H](CO)C(=O)N[C@@H](CCCNC(=N)N)C(=O)N1CCC[C@H]1C(=O)N[C@H](C(=O)N[C@@H](CCC(=O)O)C(=O)N[C@@H](CCCCN)C(=O)N[C@H](C(=O)O)[C@@H](C)O)[C@@H](C)O ([Mpa](Ethyl(2-OPiv))VDCFLSRPTEKT-OH),inactive
10,CCCC(=O)OCCSCCC(=O)N[C@H](C(=O)N[C@@H](CC(=O)O)C(=O)N[C@@H](CS)C(=O)N[C@@H](Cc1ccccc1)C(=O)N[C@@H](CC(C)C)C(=O)N[C@@H](CO)C(=O)N[C@@H](CCCNC(=N)N)C(=O)N1CCC[C@H]1C(=O)N[C@H](C(=O)N[C@@H](CCC(=O)O)C(=O)N[C@@H](CCCCN)C(=O)N[C@H](C(=O)O)[C@@H](C)O)[C@@H](C)O)C(C)C ([Mpa](Ethyl(2-butanoyloxy))VDCFLSRPTEKT-OH),28.8%
11,CCCCCCCCCC(=O)OCCSCCC(=O)N[C@H](C(=O)N[C@@H](CC(=O)O)C(=O)N[C@@H](CS)C(=O)N[C@@H](Cc1ccccc1)C(=O)N[C@@H](CC(C)C)C(=O)N[C@@H](CO)C(=O)N[C@@H](CCCNC(=N)N)C(=O)N1CCC[C@H]1C(=O)N[C@H](C(=O)N[C@@H](CCC(=O)O)C(=O)N[C@@H](CCCCN)C(=O)N[C@H](C(=O)O)[C@@H](C)O)[C@@H](C)O)C(C)C ([Mpa](Ethyl(2-decanoyloxy))VDCFLSRPTEKT-OH),inactive
12,CCCCCCCCCCCCCCCC(=O)OCCSCCC(=O)N[C@H](C(=O)N[C@@H](CC(=O)O)C(=O)N[C@@H](CS)C(=O)N[C@@H](Cc1ccccc1)C(=O)N[C@@H](CC(C)C)C(=O)N[C@@H](CO)C(=O)N[C@@H](CCCNC(=N)N)C(=O)N1CCC[C@H]1C(=O)N[C@H](C(=O)N[C@@H](CCC(=O)O)C(=O)N[C@@H](CCCCN)C(=O)N[C@H](C(=O)O)[C@@H](C)O)[C@@H](C)O)C(C)C ([Mpa](Ethyl(2-palmitoyloxy))VDCFLSRPTEKT-OH),inactive
13,CCCCCCCCCCCCCCCCCC(=O)OCCSCCC(=O)N[C@H](C(=O)N[C@@H](CC(=O)O)C(=O)N[C@@H](CS)C(=O)N[C@@H](Cc1ccccc1)C(=O)N[C@@H](CC(C)C)C(=O)N[C@@H](CO)C(=O)N[C@@H](CCCNC(=N)N)C(=O)N1CCC[C@H]1C(=O)N[C@H](C(=O)N[C@@H](CCC(=O)O)C(=O)N[C@@H](CCCCN)C(=O)N[C@H](C(=O)O)[C@@H](C)O)[C@@H](C)O)C(C)C ([Mpa](Ethyl(2-stearoyloxy))VDCFLSRPTEKT-OH),inactive
